Values joined by “and” are separate entries in the source; they are usually repeats but may differ in a detail not shown here. Equal values may be shown once.
Molecular target: Methionine--tRNA ligase, mitochondrial (Homo sapiens) (UniProt Q96GW9)
Assay: inhibitors of human mitochondrial MetRS, late-stage follow-up, selectivity assay for T. brucei MetRS inhibitor project, biochemical, radioactivity, round 1 (AID 743061);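 note: 0% = DMSO with full reaction and 100% = DMSO wells lacking tRNA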
Details: recombinant human mtMetRS, [3H]Met tRNA charging, at 1 µM, stronger effect = higher value
Procedure, shortened: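 Material: Recombinant human mitochondrial methionyl-tRNA synthetase (MetRS) | Medium: pH 8.0 buffer, 2.5 mM ATP | Reagent: [3H]Met 240 nM plus bulk E. coli tRNA | Compound: 10 and 1 µM | Schedule: 15 min compound–enzyme preincubation, then 1 h reaction at room temperature | Measured by: Scintillation counts of TCA-precipitated charged tRNA on filters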

Row | SMILES | inhibition
1 | CCN(C(=O)Cn1cc(C(=O)C(=O)N2CCOCC2)c2ccccc21)c1ccccc1 | -12.3%
2 | Cc1cccc2[nH]c(C3CCCN(C(=O)c4cccc5cccnc45)C3)nc12 (stereo not given) | -4.24%
3 | O=C(Cn1cc(C(=O)C(=O)N2CCOCC2)c2ccccc21)NCc1ccccc1 | -5.05%
4 | CC(C)(C)[C@H]1C=C(C(=O)NCc2nc3ccccc3[nH]2)O[C@@H](OCc2ccc(CO)cc2)C1 | -20.5%
5 | COc1ccccc1-n1c(SCC(=O)Nc2ccc(Cl)cc2)nc(O)c(Cc2ccccc2)c1=O | -31.6%
6 | CC(C)OCCCN1CC(=O)N2C(c3cccc([N+](=O)[O-])c3)c3[nH]c4ccccc4c3C[C@H]2C1=O (stereo not given in full) | -24.2%
7 | Cn1c(CCNC(=O)c2ccc(Cl)cc2)nc2ccccc21 | 11.6%
8 | CCN(CC)C(=O)C(=O)c1cn(CC(=O)N(CC)c2ccccc2)c2ccccc12 | 2.19%
9 | CCC(=O)c1cn(CC(=O)Nc2cccc(C(F)(F)F)c2)c2ccccc12 | -18.3%
10 | O=C(N/C(=C\c1cccnc1)c1nc2ccccc2[nH]1)c1cccc(Br)c1 | -19.7%
11 | Cc1cccc(C(=O)NCCc2nc3ccccc3n2CCOc2ccccc2)c1 | 1.28%
12 | CCCCCCCCCC1NC(C(=O)O)Cc2c1[nH]c1ccccc21 (stereo not given) | -2.41%
13 | C[C@H](O)[C@@H]1C(=O)N2CCc3c([nH]c4ccccc34)[C@@H]2C[C@@H]1N(C)Cc1ccc2c(c1)OCO2 | -17.7%
14 | CN(Cc1cc(Cl)cc(Cl)c1)[C@H]1C[C@H]2c3[nH]c4ccccc4c3CCN2C(=O)[C@H]1CO | 14%
15 | Cc1[nH]c2ccc(Br)cc2c(=O)c1CN1CCCCCC1 | -31.2%
16 | CCN(CC)C(=O)C(=O)c1cn(CC(=O)Nc2ccccc2OC)c2ccccc12 | -10.6%
17 | O=C1CC(N(CCc2ccccc2)C(=S)Nc2ccccc2)C(=O)N1c1ccc(Br)cc1 (stereo not given) | -25.5%
18 | O=C(Cn1cc(C(=O)C(=O)N2CCOCC2)c2ccccc21)Nc1cccc(C(F)(F)F)c1 | -22.4%

Row | SMILES | inhibition
19 | O=C1CC(SCc2nc3ccccc3[nH]2)C(=O)N1c1cccc(Cl)c1 (stereo not given) | -4.5%
20 | CCN(CCc1nc2ccc(C)cc2[nH]1)C(=O)c1ccc2ncccc2c1 | -5.17%
21 | CC(=O)c1cn(CC(=O)Nc2cccc(C(F)(F)F)c2)c2ccccc12 | -20.4%
22 | CC(=O)c1c[nH]c(C(=O)NCc2cccc(C(F)(F)F)c2)c1 | -7.99%
23 | O=C(CSC1CC(=O)N(c2cccc(Cl)c2)C1=O)Nc1ccc(Br)cc1 (stereo not given) | -12.3%
24 | CCN(CC)C(=O)C(=O)c1cn(CC(=O)N2CCCc3ccccc32)c2ccccc12 | -14.3%
25 | CCOC(=O)N1CCC(Nc2c(Nc3ccc(F)cc3)c(=O)c2=O)CC1 | -8.53%
26 | CCc1ccc2[nH]c3nc(SCC(=O)NCc4cccc(OC)c4)nnc3c2c1 | -1.1%
27 | Brc1cnc2nc(SCc3nc4ccccc4[nH]3)[nH]c2c1 | -21.5%
28 | Cc1ccc(C(=O)NCCc2nc3ccccc3[nH]2)cc1[N+](=O)[O-] | 0.93%
29 | O=C(Cn1cc(C(=O)c2ccco2)c2ccccc21)Nc1cccc(C(F)(F)F)c1 | 2.74%
30 | O=C(NCc1nc2ccccc2[nH]1)C1=C[C@H](c2csc3ccccc23)C[C@H](OCCCCO)O1 | -9.21%
31 | O=C(Nc1ccc(F)c(Cl)c1)C1CC(=O)n2c(nc3ccccc32)N1 (stereo not given) | -11.1% and -0.44%
32 | O=C(NCCc1nc2ccccc2[nH]1)c1ccc(Cl)cc1Cl | 16.4%
33 | O=C(NCCc1nc2ccccc2[nH]1)c1ccc(Cl)c(Cl)c1 | 2.38%
34 | CC1Cc2ccccc2N1C(=O)Cn1cc(C(=O)C(=O)N2CCOCC2)c2ccccc21 (stereo not given) | -0.48%
35 | CN1CC(=O)N2C(c3cccc([N+](=O)[O-])c3)c3[nH]c4ccccc4c3C[C@H]2C1=O (stereo not given in full) | -17.1%

— PubChem BioAssay AID743061 (The Scripps Research Institute Molecular Screening Center, 2013)
